Ba/F3 V617F tox: loss of viability in JAK2V617F-driven Ba/F3 cells; Ba/F3 EpoR-JAK2V617F viability, ATP luminescence; inhibition, % at 5.6 µM; hit rate 1.1% among 220,000;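 active = inhibition above the campaign mean plus 3 SD over all tested compounds, cut at about 24% in these data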;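 also: cytokine-independent growth of Ba/F3 cells driven by EpoR plus mutant JAK2; 0% = DMSO-treated cells and 100% = JAK inhibitor I control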
APP transl inh: APP translation inhibition; SH-SY5Y APP 5'UTR-luciferase reporter, luminescence; inhibition, % at 2 µM; hit rate 0.82% among 190,000;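 active = inhibition above a set limit, derived from the sample mean plus 3 SD, cut at about 45% in these data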
L major viab: inhibitors of Leishmania major promastigote growth; AID 1063; Leishmania major promastigotes, resazurin fluorescence viability; hit rate 9% among 200,000; inhibition, % at 10 µM; in the data active = inhibition above about 50%;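 also: promastigotes grown with compound for 44 hours at 28 °C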
bCat nuc transl: alters nuclear translocation of beta-catenin in HeLa cells. AID 1665. immunofluorescence imaging. hit rate 0.3% among 190,000. nuclear translocation activity, % at 5 µM;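 active = nuclear translocation activity above 50% at 5 µM, with a well cell count of 50 or more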;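 also: per-cell ratio of nuclear to cytoplasmic median beta-catenin stain intensity; plate controls were DMSO negative control for no effect and GSK-3 inhibitor IX positive control for full effect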
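System: Human HeLa cells, endogenous beta-catenin | Compound dosing: 5 µM primary, 0.02–20 µM confirmation | Timing: 24 h compound exposure at 37°C, 5% CO2 | Measured by: Fluorescence imaging of beta-catenin antibody stain plus DAPI | Read-out basis: % activation of per-cell nuclear versus cytoplasmic median beta-catenin signal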
MT stabilize HCS: microtubule stabilization, imaging screen; % tubulin-high responders, % at 10 µM; AID 2205; hit rate 0.83% among 200,000; HeLa tubulin immunostaining HCS, 24 h; share of cells brighter than vehicle mean+2SD;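 active = plate Z-score above 3 for both tubulin-high and condensed-nucleus cell shares, with cell loss under 80%, at 10 µM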;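 also: anti alpha tubulin signal scored within the nucleus-defined area of each cell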
BaF3 tox: counter-screen for JAK2V617F inhibitors: parental Ba/F3 viability inhibitors; hit rate 1.1% among 220,000; AID 1486; CellTiter-Glo ATP luminescence; inhibition, % at 5.6 µM;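 active = inhibition above a per-campaign cutoff, the mean inhibition of all tested compounds plus 3 SD, cut at about 27% in these data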;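 also: 0% = DMSO wells and 100% = JAK Inhibitor I control wells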
* = called active by the depositor; / = no result given. Only some compounds are listed: those with a hit (about 9.6% of all), similar ones and a draw of the others.

SMILES	Ba/F3 V617F tox	APP transl inh	L major viab	bCat nuc transl	MT stabilize HCS	BaF3 tox
CC1Cc2ccccc2N1C(=O)Cn1cnc2ccccc21 (centres undefined)	4.0	-3.4	-5.1	-2.0	2.1	6.4
CCCC(=O)NC(c1cccs1)c1cc(Cl)c2cccnc2c1O (centres undefined)	-1.6	43.5	98.7*	-1.1	5.0	-2.2
CCCC(=O)NC(c1ccc2c(c1)OCO2)c1cc(Cl)c2cccnc2c1O (centres undefined)	-5.1	75.2*	98.7*	-0.1	4.2	-0.6
O=C1c2ccccc2C(=O)c2c1ccc1c(=O)n(C3CCCCC3)[nH]c21	-1.1	-25.1	99.0*	-2.7	2.0	2.3
Cc1ccccc1CN(c1ccc(C(=O)N2CCc3ccccc3C2)cc1)S(C)(=O)=O	-0.2	6.9	70.0*	-0.6	2.8	4.2
O=C(O)c1ccc(/C=N/NC(=O)c2cc(-c3cccs3)nc3ccccc23)cc1	-1.5	-7.4	31.2	1.8	3.2	9.5
CC(=O)Nc1nc(C)c(-c2csc(Nc3cccc([N+](=O)[O-])c3)n2)s1	-2.2	-10.5	97.5*	/	0.9	2.7
O=S(=O)(c1ccc(NC(=S)Nc2ccccc2)cc1)N1CCOCC1	-0.8	-10.3	1.1	/	1.3	7.1
Cn1cnnc1Sc1nc([N+](=O)[O-])nn1C	2.6	-20.8	-1.6	0.8	3.0	4.5
O=C(Cc1nc2ccccc2[nH]c1=O)c1ccccc1	1.0	-160.0	4.1	-2.7	2.0	7.1
C=CCc1cc(C)ccc1OCCOCCC(C(=O)OCC)C(=O)OCC	1.5	19.7	-3.1	0.9	1.0	4.8
O=S(=O)(c1ccc(Br)cc1)N1CCCN(Cc2ccccc2F)CC1	-1.2	-17.8	50.2*	0.7	3.3	-1.3
Cc1cc(=O)oc2c(C(=O)/C=C\c3cccs3)c(O)ccc12	0.4	-1.9	34.1	-1.1	2.2	3.0
CC1CCN(CC(=O)n2c3c(c4ccccc42)CCCC3)CC1	5.5	15.1	4.5	-3.8	1.6	6.0
Cn1cccc1C(=O)Nc1nc(-c2ccccn2)cs1	4.3	-42.6	100.1*	1.1	2.2	8.4
COC(=O)c1sc(S(=O)(=O)NC(C)C(=O)O)c(C(=O)OC)c1C (centres undefined)	-4.6	8.2	-1.2	-3.5	3.0	3.3
CC(C)c1ccc(C2C3CSCC=C3C(C#N)=C(N)C2(C#N)C#N)cc1 (centres undefined)	-3.2	2.7	97.8*	-6.6	0.9	5.1
CCCCNC(=O)N1CCN(c2ncccn2)CC1	-1.0	9.8	3.7	-0.6	2.2	-2.0
CC(=O)NCCc1ccc(S(=O)(=O)Nc2cccnc2)cc1	-2.6	-11.5	-5.6	0.9	3.5	-0.2
O=c1[nH]c2ccc(Cl)cc2c(-c2ccccc2)c1N1CCN(c2ccccn2)CC1	1.1	-23.1	33.4	-8.2	2.6	5.4
COc1ccc(N2CCN(C(=O)c3cc(N4C(=O)C5C6CCC(C6)C5C4=O)ccc3Cl)CC2)cc1 (centres undefined)	-0.1	-7.1	85.7*	-1.9	1.4	2.9
C/C(=N\NC(=O)c1ccc(O)cc1)c1ccc2c(c1)Nc1ccccc1S2	2.3	-14.5	75.4*	11.5	3.7	4.5
CCOc1cc(/C=N/NC(=O)C(=O)NCCCOC(C)C)cc(Br)c1O	3.8	2.0	69.5*	/	3.3	6.7
O=[N+]([O-])c1ccc(N=NN(CCO)CCO)cc1	-3.3	-12.6	-7.6	0.7	3.6	3.7
COc1cc(CN2CCC(C(=O)N3CCC(C)CC3)CC2)cc(Br)c1O	-1.4	15.5	82.1*	-8.2	1.8	0.8
SMILES	Ba/F3 V617F tox	APP transl inh	L major viab	bCat nuc transl	MT stabilize HCS	BaF3 tox
Nc1nonc1C(=O)NCCNCc1cc(Br)ccc1OCc1ccccc1F	23.8*	-3.5	66.1*	/	4.3	50.8*
COc1ccc2cc3cc(C(=O)NCCN4CCc5ccccc5C4)sc3nc2c1	0.3	-27.0	50.0*	0.4	4.2	2.6
Cc1nc(N)sc1N=Nc1ccc(F)cc1	1.8	-60.3	27.3	/	3.0	4.7
COc1ccc(C2CC(c3c(O)cc(C)oc3=O)=NCCS2)c(OC)c1 (centres undefined)	-3.3	93.1*	20.0	109.5*	9.8	1.1
C[C@@H]1CN(C2CCN(Cc3nc(C(c4ccccc4)c4ccccc4)no3)CC2)C[C@H](C)O1	-0.2	-24.2	85.1*	0.3	1.2	10.4
CC(C)CCNC(=O)/C=C/c1ccc(Br)cc1	1.0	-7.9	-3.6	-2.2	3.6	3.9
CCCCCCC(=O)N=Nc1c(O)[nH]c2ccc([N+](=O)[O-])cc12	1.8	-18.1	78.2*	0.1	3.9	1.9
COc1ccc(Cc2nc(-c3ccc(NC(=O)c4cccnc4)cc3)no2)cc1	9.9	58.2*	-5.9	-0.1	3.7	-0.4
NC(N)=N/N=C/c1ccc(OS(=O)(=O)c2ccccc2)cc1	4.1	-15.7	88.1*	24.4	9.2*	6.8
CCc1nn(-c2cc(Cl)ccc2OC)c2c1C(=O)CCC2	-0.1	-3.8	9.9	11.4	27.5*	0.6
CCc1ccc(/C=C/C(=O)c2cc(Br)ccc(=O)c2O)cc1	-3.0	-5.4	10.9	19.0	1.0	-1.9
O=C(Nc1ccc(Cc2ccncc2)cc1)c1ccc(Cl)c([N+](=O)[O-])c1	-4.3	9.6	-3.0	-1.9	1.8	-2.1
Cc1c(Cl)cccc1N=Cc1ccc([N+](=O)[O-])s1	-1.3	-17.7	100.5*	5.0	3.6	1.1
COc1ccc(-c2cc(C(=O)Nc3cccc(S(=O)(=O)NCc4ccco4)c3)c3ccccc3n2)cc1OC	1.9	16.9	71.9*	-0.4	5.2	8.2
Oc1[nH]c2c(Cl)cc(Cl)cc2c1N=NC(=S)NCC1CCCO1 (centres undefined)	5.6	36.9	97.5*	1.0	3.6	6.7
Cc1cc(C)nc(N/N=C/C2=C(N3CCOCC3)C(=C\c3ccc(Cl)cc3)/CC2)n1	-0.8	7.1	30.4	-1.1	3.4	1.2
CN(C)/C=C(/C#N)C(=O)c1cccc(Oc2ccc(C(C)(C)C)cc2)c1	1.5	-4.7	-0.8	0.4	1.9	9.7
COc1ccc(-c2cc(-c3nnc(COC(=O)CC4CC5CCC4C5)o3)c3ccccc3n2)cc1OC (centres undefined)	4.1	15.6	10.2	0.3	2.7	12.5
CCCCC1(Cc2cccc([N+](=O)[O-])c2)C(=O)N(c2ccccc2)N(c2ccccc2)C1=O	0.6	2.6	57.5*	-1.6	2.8	0.7
CCOC(=O)c1[nH]c(C)c(C(=O)Nc2cc(Cl)ccc2C)c1C	73.6*	95.4*	-2.0	58.1*	38.1*	73.2*
C=CCc1ccc(OCCCCN2CC(C)OC(C)C2)c(OC)c1 (centres undefined)	0.5	23.8	98.5*	2.6	1.6	6.7
CCC(O)CNc1nc(SC)nc2sc3c(c12)CCN(C)C3 (centres undefined)	-2.3	-1.9	13.0	-4.0	2.8	57.4*
